Assay results pooled from the literature.
Target: 5-hydroxytryptamine receptor 1A (HTR1A, Homo sapiens, UniProt P08908)
One construct used (P08908 1-422): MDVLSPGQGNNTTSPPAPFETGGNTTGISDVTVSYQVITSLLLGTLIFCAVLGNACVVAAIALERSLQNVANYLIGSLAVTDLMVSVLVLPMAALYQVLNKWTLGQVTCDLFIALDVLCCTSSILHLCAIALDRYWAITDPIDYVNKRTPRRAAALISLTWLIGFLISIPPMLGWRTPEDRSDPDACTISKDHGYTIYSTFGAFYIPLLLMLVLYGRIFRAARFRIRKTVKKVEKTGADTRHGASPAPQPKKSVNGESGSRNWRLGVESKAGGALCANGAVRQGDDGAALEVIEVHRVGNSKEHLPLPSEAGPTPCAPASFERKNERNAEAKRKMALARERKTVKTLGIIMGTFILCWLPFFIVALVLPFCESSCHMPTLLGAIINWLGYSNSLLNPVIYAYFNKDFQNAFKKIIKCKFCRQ

CN1CCCCC1CCN1c2ccccc2Sc2ccc([S+](C)[O-])cc21 (stereo not drawn)
IC50 (ligand displacement, radioligand): 33.1 nM

C[C@@H]1Cc2ccccc2N1C(=O)NCCCCN(C)[C@@H]1Cc2cccc3[nH]c(=O)n(c23)C1
Ki (ligand displacement, radioligand): 33.2 nM

COc1ccccc1N1CCN(CCCCOc2ccc3c(c2)NC(=O)CC3)CC1
Ki (ligand displacement, radioligand): 0.28 nM

CCCCN1CCC(COC(=O)c2ccc(N)c(OCF)c2)CC1
Ki (cell-free assay, radioligand): > 10000 nM

CCOc1c(O)cc(Br)c2c1CN1CCc3cc(OCC(F)F)c(O)cc3[C@@H]1C2
Ki (cell-free assay, radioligand): 334 nM

CCNC(=O)c1cc2c(N3CCOC[C@@H]3C)ccnc2[nH]1
Ki (cell-free assay, radioligand): > 10000 nM

O=C1c2ccccc2CCN1CCCCN1CCN(c2cccc(Cl)c2Cl)CC1
Ki (ligand displacement, radioligand): 1.5 nM

CN(CCCCNC(=O)c1cc2ccccc2[nH]1)[C@@H]1Cc2cccc3[nH]c(=O)n(c23)C1
Ki (ligand displacement, radioligand): 127 nM

CCCC[C@H](NC(=O)[C@H](C)c1c(C)[nH]c2ccc(O)cc12)c1ncc(-c2cc3ccccc3nc2OC)[nH]1
Ki (cell-free assay): 2080 nM
